Experimental data: ChEMBL document CHEMBL2177088, “Melittin suppresses VEGF-A-induced tumor growth by blocking VEGFR-2 and the COX-2-mediated MAPK signaling pathway” (J Nat Prod, 2012)
The source made the active and inactive calls. The rule behind the calls is not given here.

Tests used:
HUVEC [1] = assay: Down regulation of VEGFA-stimulated COX2 expression in HUVEC at 5 to 20 uM after 24 hrs by Western blot analysis in presence of p38 inhibitor SB203580; type: functional, cell-based; details: Homo sapiens
HUVEC [2] = assay: Inhibition of VEGFA-stimulated VEGF production in HUVEC at 5 to 20 uM after 24 hrs by enzyme immunoassay; type: functional, cell-based; details: Homo sapiens
[3] = system: Lewis lung carcinoma cell line; assay: Antitumor activity against VEGFA-stimulated mouse highly metastatic LLC cells xenografted in C57BL/6 mouse assessed as reduction of tumor weight at 0.5 mg/kg, […] relative to control; type: functional; design: scale not given: the % may be the effect or the level left; details: route subcutaneous
Mus musculus [4] = assay: Toxicity in VEGFA-stimulated mouse highly metastatic LLC cells xenografted C57BL/6 mouse assessed as mortality at 0.5 to 5 mg/kg, sc qd for 7 days; type: organism-based; design: dose 0.5-5 mg/kg, route subcutaneous; details: in vivo, 168 h
[5] = Cytotoxicity against HUVEC assessed as cell viability at 40 uM after 48 hrs by MTT assay relative to control; type: cell-based; details: human, HUVEC cells; read-out: Activity
In short: (§1)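 Native (non-transfected) HUVECs were seeded at 1 × 10^4 cells/well on 0.1% gelatin in complete M199 for 24 h. They were then exposed to 1, 5, 10, 20 or 40 μM in serum-free M199 for 48 h at 37 °C. MTT was added for 3 h and formazan dissolved in 2-propanol. After centrifugation, supernatant absorbance was read at 570 nm and expressed as % of control. Three independent experiments in triplicate.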

HUVEC [6] = assay: Antiangiogenic activity against VEGFA-stimulated cell proliferation in HUVEC after 48 hrs by BrdU incorporation assay; type: functional, cell-based; details: Homo sapiens
HUVEC [7] = assay: Antiangiogenic activity against VEGFA-stimulated capillary differentiation in HUVEC after 18 hrs by matrigel assay; type: functional, cell-based; details: Homo sapiens
In short: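 VEGF-A-HUVECs (HUVECs stably transfected with pcDNA3.1 carrying mouse VEGF-A164, G418-selected) were plated at 1 × 10^5 cells on polymerised growth factor-reduced Matrigel (5 mg/mL) with 5, 10 or 20 μM. They were incubated 18 h at 37 °C, 5% CO2, then washed, fixed and photographed (100×). Tube area per random field was quantified by image analysis. Three experiments in triplicate; IC50 read from the dose curve.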

Mus musculus [8] = assay: Toxicity in VEGFA-stimulated mouse highly metastatic LLC cells xenografted C57BL/6 mouse assessed as lethargy at 0.5 to 5 mg/kg, sc qd for 18 days; type: organism-based; design: dose 0.5-5 mg/kg, route subcutaneous; details: in vivo, 432 h
In short: (§2)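 C57BL/6 mice bearing sc right-flank VEGF-A-hm LLC tumours (1 × 10^6 cells) were dosed sc at 0.5 or 5 mg/kg from day 12 after inoculation, over the 18-day growth study. Animals were monitored for body weight loss, lethargy, hair loss and mortality.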

HUVEC [9] = assay: Down regulation of VEGFR2 expression in VEGFA-stimulated HUVEC at 5 to 20 uM after 24 hrs by Western blot analysis; type: functional, cell-based; details: Homo sapiens
Mus musculus [10] = assay: Toxicity in VEGFA-stimulated mouse highly metastatic LLC cells xenografted C57BL/6 mouse assessed as mortality at 0.5 to 5 mg/kg, sc qd for 18 days; type: organism-based; design: dose 0.5-5 mg/kg, route subcutaneous; details: in vivo, 432 h; in short: as §2
HUVEC [11] = assay: Down regulation of COX2 expression in HUVEC at 5 to 20 uM after 24 hrs by Western blot analysis; type: functional, cell-based; details: Homo sapiens
[12] = target: c-Jun N-terminal kinase, JNK (Homo sapiens) (UniProt P45983+P53779+P45984); assay: Inhibition of VEGFA-stimulated JNK phosphorylation in HUVEC by Western blot analysis; type: cell-based
In short: (§3)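 VEGF-A-HUVECs exposed to 1, 5 or 10 μM were lysed with protease and phosphatase inhibitors (1 mM NaF, 1 mM Na3VO4). Lysates (10 μg/lane) were run on 10% SDS-PAGE and immunoblotted (1:1000) for phospho- and total ERK1/2, JNK and p38, detected by HRP-ECL.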

HUVEC [13] = assay: Down regulation of COX2 expression in VEGFA-stimulated HUVEC at 5 to 20 uM after 24 hrs by Western blot analysis; type: functional, cell-based; details: Homo sapiens
Mus musculus [14] = assay: Toxicity in VEGFA-stimulated mouse highly metastatic LLC cells xenografted C57BL/6 mouse assessed as hair loss at 0.5 to 5 mg/kg, sc qd for 18 days; type: organism-based; design: dose 0.5-5 mg/kg, route subcutaneous; details: in vivo, 432 h; in short: as §2
[15] = system: Lewis lung carcinoma cell line; assay: Antiangiogenic activity against VEGFA-stimulated mouse highly metastatic LLC cells xenografted in C57BL/6 mouse assessed as reduction of vessel formation at 0.5 mg/kg, sc qd for 7 days relative to control; type: functional; design: scale not given: the % may be the effect or the level left; details: route subcutaneous
In short: (§4)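 VEGF-A-hm LLC cells (5 × 10^5 in 50 μL) were inoculated intradermally into the back skin of mice. Compound was given sc at 0.5 or 5 mg/kg/day for 7 days, starting day 3 after inoculation. Mice were killed on day 10 and the inoculated skin separated from underlying tissue. Only vessels directly supplying the tumour were counted under a dissecting microscope; reduction is versus untreated control.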

HUVEC [16] = assay: Inhibition of VEGFA-stimulated PGE2 production in HUVEC at 5 to 20 uM after 24 hrs by ELISA; type: functional, cell-based; details: Homo sapiens
[17] = target: Mitogen-activated protein kinase; ERK1/ERK2 (Homo sapiens) (UniProt P27361+P28482); assay: Inhibition of VEGFA-stimulated ERK1/2 phosphorylation in HUVEC by Western blot analysis; type: protein assay; in short: as §3
Mitogen-activated protein kinase; ERK1/ERK2 (Homo sapiens), sequence (P27361 whole entry, looked up): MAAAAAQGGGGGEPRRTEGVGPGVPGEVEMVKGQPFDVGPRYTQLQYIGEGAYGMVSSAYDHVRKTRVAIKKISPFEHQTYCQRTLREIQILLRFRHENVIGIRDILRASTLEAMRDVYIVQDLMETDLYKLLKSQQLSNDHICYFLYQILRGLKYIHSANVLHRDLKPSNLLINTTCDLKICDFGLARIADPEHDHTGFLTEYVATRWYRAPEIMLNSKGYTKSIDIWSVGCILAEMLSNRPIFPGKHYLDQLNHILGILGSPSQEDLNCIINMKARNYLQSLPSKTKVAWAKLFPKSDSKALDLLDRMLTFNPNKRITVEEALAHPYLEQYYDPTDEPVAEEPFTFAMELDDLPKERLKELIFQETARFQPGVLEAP
Mitogen-activated protein kinase; ERK1/ERK2 (Homo sapiens), sequence (P28482 whole entry, looked up): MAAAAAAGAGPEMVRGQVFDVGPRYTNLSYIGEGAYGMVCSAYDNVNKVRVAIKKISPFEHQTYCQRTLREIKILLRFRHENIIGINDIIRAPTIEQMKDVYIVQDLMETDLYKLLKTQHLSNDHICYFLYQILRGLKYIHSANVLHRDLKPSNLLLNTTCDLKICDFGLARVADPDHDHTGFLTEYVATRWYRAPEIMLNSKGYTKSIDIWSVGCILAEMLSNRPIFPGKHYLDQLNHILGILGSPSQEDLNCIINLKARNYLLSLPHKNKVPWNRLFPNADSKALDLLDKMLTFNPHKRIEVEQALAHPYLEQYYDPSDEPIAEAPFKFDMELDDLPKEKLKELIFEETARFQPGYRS

[18] = system: Lewis lung carcinoma cell line; assay: Antiangiogenic activity against VEGFA-stimulated mouse highly metastatic LLC cells xenografted in C57BL/6 mouse assessed as reduction of vessel formation at 5 mg/kg, sc qd for 7 days relative to control; type: functional; design: scale not given: the % may be the effect or the level left; details: route subcutaneous; in short: as §4
[19] = system: Lewis lung carcinoma cell line; assay: Antitumor activity against VEGFA-stimulated mouse highly metastatic LLC cells xenografted in C57BL/6 mouse assessed as tumor growth inhibition at 5 mg/kg, […] relative to control; type: functional; details: sc, 432 h, route subcutaneous, read-out: TGI
Mus musculus [20] = assay: Toxicity in VEGFA-stimulated mouse highly metastatic LLC cells xenografted C57BL/6 mouse assessed as lethargy at 0.5 to 5 mg/kg, sc qd for 7 days; type: organism-based; design: dose 0.5-5 mg/kg, route subcutaneous; details: in vivo, 168 h
[21] = Cytotoxicity against HUVEC assessed as cell viability at 5 uM after 48 hrs by MTT assay relative to control; type: cell-based; details: human, HUVEC cells; read-out: Activity; in short: as §1
[22] = system: Lewis lung carcinoma cell line; assay: Antitumor activity against VEGFA-stimulated mouse highly metastatic LLC cells xenografted in C57BL/6 mouse assessed as tumor growth inhibition at 0.5 mg/kg, […] relative to control; type: functional; details: sc, 432 h, route subcutaneous, read-out: TGI
HUVEC [23] = assay: Down regulation of VEGF-A expression in VEGFA-stimulated HUVEC at 5 to 20 uM after 24 hrs by Western blot analysis; type: functional, cell-based; details: Homo sapiens
HUVEC [24] = assay: Down regulation of VEGFR2 expression in HUVEC at 5 to 20 uM after 24 hrs by Western blot analysis; type: functional, cell-based; details: Homo sapiens
[25] = target: T1, MAP kinase p38 (Homo sapiens) (UniProt O15264+Q15759+Q16539+P53778); assay: Increase of VEGFA-stimulated p38 phosphorylation in HUVEC by Western blot analysis; type: protein assay; in short: as §3
[26] = Cytotoxicity against HUVEC assessed as cell viability at 10 uM after 48 hrs by MTT assay relative to control; type: cell-based; details: human, HUVEC cells; read-out: Activity; in short: as §1
[27] = target: T1, MAP kinase p38 (Homo sapiens); assay: Increase of VEGFA-stimulated p38 phosphorylation in HUVEC by Western blot analysis in presence of p38 inhibitor SB203580; type: protein assay
In short: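 VEGF-A-HUVECs were pretreated 30 min with SB203580 before the compound was added. Lysates with phosphatase inhibitors (10 μg/lane) were separated by 10% SDS-PAGE and immunoblotted (1:1000) for phospho-p38 and total p38, detected by HRP-ECL.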

Mus musculus [28] = assay: Toxicity in VEGFA-stimulated mouse highly metastatic LLC cells xenografted C57BL/6 mouse assessed as hair loss at 0.5 to 5 mg/kg, sc qd for 7 days; type: organism-based; design: dose 0.5-5 mg/kg, route subcutaneous; details: in vivo, 168 h
HUVEC [29] = assay: Down regulation of VEGFA-stimulated VEGF-A expression in HUVEC at 5 to 20 uM after 24 hrs by Western blot analysis in presence of p38 inhibitor SB203580; type: functional, cell-based; details: Homo sapiens
[30] = system: Lewis lung carcinoma cell line; assay: Antitumor activity against VEGFA-stimulated mouse highly metastatic LLC cells xenografted in C57BL/6 mouse assessed as reduction of tumor weight at 5 mg/kg, […] relative to control; type: functional; design: scale not given: the % may be the effect or the level left; details: route subcutaneous
HUVEC [31] = assay: Down regulation of VEGF-A expression in HUVEC at 5 to 20 uM after 24 hrs by Western blot analysis; type: functional, cell-based; details: Homo sapiens
[32] = Cytotoxicity against HUVEC assessed as cell viability at 20 uM after 48 hrs by MTT assay relative to control; type: cell-based; details: human, HUVEC cells; read-out: Activity; in short: as §1
[33] = Cytotoxicity against HUVEC assessed as cell viability at 1 uM after 48 hrs by MTT assay relative to control; type: cell-based; details: human, HUVEC cells; read-out: Activity; in short: as §1
Mus musculus [34] = assay: Toxicity in VEGFA-stimulated mouse highly metastatic LLC cells xenografted C57BL/6 mouse assessed as reduction of body weight at 0.5 to 5 mg/kg, sc qd for 18 days; type: organism-based; design: dose 0.5-5 mg/kg, route subcutaneous; details: in vivo, 432 h; in short: as §2

CC[C@H](C)[C@H](NC(=O)CN)C(=O)NCC(=O)N[C@@H](C)C(=O)N[C@H](C(=O)N[C@@H](CC(C)C)C(=O)N[C@@H](CCCCN)C(=O)N[C@H](C(=O)N[C@@H](CC(C)C)C(=O)N[C@H](C(=O)N[C@H](C(=O)NCC(=O)N[C@@H](CC(C)C)C(=O)N1CCC[C@H]1C(=O)N[C@@H](C)C(=O)N[C@@H](CC(C)C)C(=O)N[C@H](C(=O)N[C@@H](CO)C(=O)N[C@@H](Cc1c[nH]c2ccccc12)C(=O)N[C@H](C(=O)N[C@@H](CCCCN)C(=O)N[C@@H](CCCNC(=N)N)C(=O)N[C@@H](CCCCN)C(=O)N[C@@H](CCCNC(=N)N)C(=O)N[C@@H](CCC(N)=O)C(=O)N[C@@H](CCC(N)=O)C(N)=O)[C@@H](C)CC)[C@@H](C)CC)[C@@H](C)O)[C@@H](C)O)C(C)C)C(C)C [MELITTIN]
Activity (HUVEC [1]): inactive
inhibition (HUVEC [2]): Active
Activity [3]: 60%
Activity (Mus musculus [4]): Non-toxic
viability at 48 h, 40 µM [5]: 96.5%
IC50 (HUVEC [6]): 18 µM
inhibition (HUVEC [6]): Dose-dependent effect
IC50 (HUVEC [7]): 13 µM
inhibition (HUVEC [7]): Dose-dependent effect
Activity (Mus musculus [8]): Non-toxic
Activity (HUVEC [9]): Active
Activity (Mus musculus [10]): Non-toxic
Activity (HUVEC [11]): inactive
inhibition [12]: Active
Activity (HUVEC [13]): Active
Activity (Mus musculus [14]): Non-toxic
Activity [15]: 52%
inhibition (HUVEC [16]): Active
inhibition [17]: Dose-dependent effect
Activity [18]: 59%
inhibition in vivo at 5 mg/kg [19]: 57%
Activity (Mus musculus [20]): Non-toxic
viability at 48 h, 5 µM [21]: 98.9%
inhibition in vivo at 0.5 mg/kg [22]: 25%
Activity (HUVEC [23]): Active
Activity (HUVEC [24]): inactive
Activity [25]: Dose-dependent effect
viability at 48 h, 10 µM [26]: 99.4%
Activity [27]: inactive
Activity (Mus musculus [28]): Non-toxic
Activity (HUVEC [29]): inactive
Activity [30]: 91%
Activity (HUVEC [31]): inactive
viability at 48 h, 20 µM [32]: 98.5%
viability at 48 h, 1 µM [33]: 104%
Activity (Mus musculus [34]): Non-toxic

CS(=O)(=O)Nc1ccc([N+](=O)[O-])cc1OC1CCCCC1 [NS-398]
inhibition (HUVEC [6]): Active
inhibition (HUVEC [7]): Active
Activity [18]: 22%
inhibition in vivo at 5 mg/kg [19]: 42%
